Drawing on PubChem BioAssay AID504818 (Southern Research Specialized Biocontainment Screening …, 2011), this text covers viability and CC50 for 26 molecules.

Several values for one entry are separate records, joined by “and”; a condition that tells them apart may be missing. Equal values may be shown once. Activity calls are given as the source filed them.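 How the source made its calls: active means any dose giving under 70% viability, per first replicate; inactive means the rest.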

System in the first test: not listed separately
The experiment in a line: HEp-2 cell cytotoxicity, SAR follow-up, cytotoxicity control for RSV inhibitor project, synthesized compounds, set 8 (AID 504818). To be noted: HEp-2 viability, ATP luminescence; at 50 µM (top of the series). In outline: (§1)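 Assay system: uninfected HEp-2 human cells, ATP-based viability; amount: 10,595 cells/well; compound dosing: eight 1:2 steps, 0.39–50 µM, 0.5% DMSO; timing: compound exposure of 6 days at 37 °C; signal: ATP luminescence (CellTiter-Glo); measure: % viability and CC50 (0–100 bounded fit); benchmarks: cell-only wells as 100% reference; replicates: each concentration tested in triplicate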
For the molecule `Cc1ccc(NC(=O)C(C)NS(=O)(=O)c2cccc3cccnc23)c(C)c1` (stereo unspecified), the viability (in general, a read-out of living cells in per cent, often relative to untreated cells) was 77.7% (inactive). With `COc1ccc(C)cc1NC(=O)[C@@H]1CCCN1S(=O)(=O)c1cccc2cccnc12`, the viability is 82% (inactive). Turning to `Cc1ncccc1NC(=O)[C@@H]1CCCN1S(=O)(=O)c1cccc2cccnc12`, the viability is 72.6% (inactive). On the same count and under the same terms, the same measure for `Cc1ccc(NC(=O)C2CCCN2S(C)(=O)=O)c(C)c1` (stereo unspecified): 96.3% (inactive).

A further test has as its system HEp-2 viability, ATP luminescence. The test is described as above.
Conditions: not given
In outline: as §1
Turning to `O=C(Nc1ccccc1)[C@@H]1CCCN1S(=O)(=O)c1cccc2cccnc12`, the CC50 (commonly the concentration that lowers cell viability or growth by half) is 38.4 µM. As to `Cc1ccc(NC(=O)C2CCCN2S(=O)(=O)c2cccc3cccnc23)c(C)c1` (stereo unspecified), the CC50 was 33.4 µM. On the same count and under the same terms, the figure for `Cc1ccc(C(F)(F)F)cc1NC(=O)[C@@H]1CCCN1S(=O)(=O)c1cccc2cccnc12` is 3.7 µM.

For `Cc1cccc(NC(=O)[C@@H]2CCCN2S(=O)(=O)c2cccc3cccnc23)c1`, the CC50 was 20.8 µM. On to `Cc1cccc(NC(=O)[C@@H]2CCCN2S(=O)(=O)c2cccc3cccnc23)c1C`, for which the CC50 was 49.5 µM. For the molecule `Cc1ccc(Cn2c(=O)n(Cc3ccc(C(=O)NC(C)(C)C)cc3)c(=O)c3ccccc32)cc1`, the CC50 is 10.2 µM. The same measure, in the same setting: the same measure for `Cc1cc(C)cc(NC(=O)[C@@H]2CCCN2S(=O)(=O)c2cccc3cccnc23)c1`: 32.2 µM; for `Cc1ccc(NC(=O)[C@H]2CCCN2S(=O)(=O)c2cccc3cccnc23)c(C)c1`: 40.9 µM.

For `Cc1ccc(NC(=O)[C@@H]2CCCN2S(=O)(=O)c2cccc3cccnc23)c(C)c1`, the CC50 was 33 µM. For `Cc1ccc(Cl)cc1NC(=O)[C@@H]1CCCN1S(=O)(=O)c1cccc2cccnc12`, the CC50 is 9.25 µM. For the molecule `COCCCNC(=O)c1ccc(Cn2c(=O)c3ccc(Br)cc3n(Cc3ccc(C)cc3)c2=O)cc1`, the CC50 is 39 µM.

Regarding `Cc1ccc(F)cc1NC(=O)[C@@H]1CCCN1S(=O)(=O)c1cccc2cccnc12`, the 50% cytotoxic concentration (CC50) is 22.5 µM. Still for that read-out and setting: the same measure for `COCCCNC(=O)c1ccc(Cn2c(=O)c3ccccc3n(C)c2=O)cc1`: 15 µM; for `Cc1ccc(C(C)(C)C)cc1NC(=O)[C@@H]1CCCN1S(=O)(=O)c1cccc2cccnc12`: 6.2 µM; for `Cc1ccc(C(C)C)cc1NC(=O)[C@@H]1CCCN1S(=O)(=O)c1cccc2cccnc12`: 10.6 µM.

With `COCCCNC(=O)c1ccc(Cn2c(=O)c3ccccc3n(Cc3cc(C)on3)c2=O)cc1`, the CC50 is 7 µM. Same read-out and setting: the same measure for `CC(C)c1ccccc1NC(=O)[C@@H]1CCCN1S(=O)(=O)c1cccc2cccnc12`: 30.1 µM. For `Cc1ccc(Cl)c(NC(=O)[C@@H]2CCCN2S(=O)(=O)c2cccc3cccnc23)c1`, the CC50 was 13.6 µM. In the case of `Cc1ccc(NC(=O)[C@@H]2CCCN2S(=O)(=O)c2cccc3cccnc23)cc1`, the CC50 was 33.1 µM.

As to `CCCn1c(=O)n(Cc2ccc(C(=O)NCCCOC)cc2)c(=O)c2ccccc21`, the CC50 was 22.8 µM.

As to `Cc1ccc(C)c(NC(=O)[C@@H]2CCCN2S(=O)(=O)c2cccc3cccnc23)c1`, the CC50 is 36.2 µM and 32.9 µM. Turning to `Cc1ccc(NC(=O)C2CCCN2S(=O)(=O)c2cccc3ccccc23)c(C)c1` (stereo unspecified), the CC50 was 18.4 µM.
